# According to ChEMBL document CHEMBL1125231, “Synthesis, peroxidating ability, and antineoplastic evaluation of 1-[(aminoalkyl)amino]-4-hydroxy-10-imino-9-anthracenones” (J Med Chem, 1991):
# How the values were obtained:
# [1] = test system: P388; experiment: In vivo inhibitory activity against P388 murine leukemia cells and the ratio of medium survival time expressed as percent of untreated controls (%T/C) at dose of 2.5 mg/kg (7/7*); type: functional, Mus musculus
# [2] = test system: P388; experiment: In vivo inhibitory activity against P388 murine leukemia cells and the ratio of medium survival time expressed as percent of untreated controls (%T/C) at doses of 80,40,20mg/kg (7/7*); type: functional, Mus musculus
# [3] = test system: P388; experiment: In vivo inhibitory activity against P388 murine leukemia cells and the ratio of medium survival time expressed as percent of untreated controls (%T/C) at dose of 10 mg/kg (7/7*); type: functional, Mus musculus
# [4] = test system: P388; experiment: In vivo inhibitory activity against P388 murine leukemia cells and the ratio of medium survival time expressed as percent of untreated controls (%T/C) at dose of 5 mg/kg (7/7*); type: functional, Mus musculus
# [5] = The capacity to stimulate NADH oxidation was determined.; type: functional
# Outline: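 Cell-free NADH oxidation in 1 mL of 0.05 M Tris-HCl, pH 7.2, with 100 µM compound (hydrochloride), 100 µM NADH and 1 unit/mL NADH dehydrogenase. NADH consumption started by adding the enzyme. Rate expressed as µmol/min.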
# [6] = test system: L1210; experiment: Effective concentration against inhibition of L1210 mouse leukemia cells in tissue culture; type: functional, cell-based
# Outline: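 L1210 mouse leukemia cells seeded at 0.05 × 10^6 cells/mL. Compounds, as hydrochlorides dissolved in 50% ethanol, added at four concentrations. Growth over 48 h measured by cellular protein content. EC50 taken as the concentration giving 50% inhibition of 48-h growth.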
# [7] = test system: P388; experiment: In vivo inhibitory activity against P388 murine leukemia cells and the ratio of medium survival time expressed as percent of untreated controls (%T/C) at dose of 25 mg/kg (7/7*); type: functional, Mus musculus
# [8] = test system: P388; experiment: In vivo inhibitory activity against P388 murine leukemia cells and the ratio of medium survival time expressed as percent of untreated controls (%T/C) at dose of 50 mg/kg (7/7*); type: functional, Mus musculus
# [9] = test system: P388; experiment: In vivo inhibitory activity against P388 murine leukemia cells and the ratio of medium survival time expressed as percent of untreated controls (%T/C) at doses of 6.25,3.12,1.56mg/kg (7/7*); type: functional, Mus musculus
# [10] = test system: P388; experiment: In vivo inhibitory activity against P388 murine leukemia cells and the ratio of medium survival time expressed as percent of untreated controls (%T/C) at dose of 12.5 mg/kg (7/7*); type: functional, Mus musculus
# [11] = test system: P388; experiment: In vivo inhibitory activity against P388 murine leukemia cells and the ratio of medium survival time expressed as percent of untreated controls (%T/C) at dose of 7.5 mg/kg (7/7*); type: functional, Mus musculus
# [12] = test system: P388; experiment: In vivo inhibitory activity against P388 murine leukemia cells and the ratio of medium survival time expressed as percent of untreated controls (%T/C) at dose of 15 mg/kg (7/7*); type: functional, Mus musculus
# [13] = test system: P388; experiment: In vivo inhibitory activity against P388 murine leukemia cells and the ratio of medium survival time expressed as percent of untreated controls (%T/C) at doses of 60,30mg/kg (7/7*); type: functional, Mus musculus
# [14] = test system: P388; experiment: In vivo inhibitory activity against P388 murine leukemia cells and the ratio of medium survival time expressed as percent of untreated controls (%T/C) at dose of 3.78, 1.87 mg/kg (7/7*); type: functional, Mus musculus
# [15] = test system: P388; experiment: In vivo inhibitory activity against P388 murine leukemia cells and the ratio of medium survival time expressed as percent of untreated controls (%T/C) at dose of 12.5 mg/kg (6/6*); type: functional, Mus musculus
# [16] = test system: P388; experiment: In vivo inhibitory activity against P388 murine leukemia cells and the ratio of medium survival time expressed as percent of untreated controls (%T/C) at dose of 25 mg/kg (6/6*); type: functional, Mus musculus
# [17] = test system: P388; experiment: In vivo inhibitory activity against P388 murine leukemia cells and the ratio of medium survival time expressed as percent of untreated controls (%T/C) at dose of 3.12 mg/kg (6/6*); type: functional, Mus musculus
# [18] = test system: P388; experiment: In vivo inhibitory activity against P388 murine leukemia cells and the ratio of medium survival time expressed as percent of untreated controls (%T/C) at dose of 6.25 mg/kg (6/6*); type: functional, Mus musculus
# [19] = test system: P388; experiment: In vivo inhibitory activity against P388 murine leukemia cells and the ratio of medium survival time expressed as percent of untreated controls (%T/C) at doses of 40,20mg/kg (7/7*); type: functional, Mus musculus
# [20] = test system: P388; experiment: In vivo inhibitory activity against P388 murine leukemia cells and the ratio of medium survival time expressed as percent of untreated controls (%T/C) at dose of 80 mg/kg (7/7*); type: functional, Mus musculus
# [21] = test system: P388; experiment: In vivo inhibitory activity against P388 murine leukemia cells and the ratio of medium survival time expressed as percent of untreated controls (%T/C) at doses of 10,5,2,5 mg/kg (7/7*); type: functional, Mus musculus
# [22] = test system: P388; experiment: In vivo inhibitory activity against P388 murine leukemia cells and the ratio of medium survival time expressed as percent of untreated controls (%T/C) at dose of 80 mg/kg (5/6*); type: functional, Mus musculus
# [23] = test system: P388; experiment: In vivo inhibitory activity against P388 murine leukemia cells and the ratio of medium survival time expressed as percent of untreated controls (%T/C) at dose of 2.5 mg/kg (6/6*); type: functional, Mus musculus
# [24] = test system: P388; experiment: In vivo inhibitory activity against P388 murine leukemia cells and the ratio of medium survival time expressed as percent of untreated controls (%T/C) at dose of 20 mg/kg (6/6*); type: functional, Mus musculus
# [25] = test system: P388; experiment: In vivo inhibitory activity against P388 murine leukemia cells and the ratio of medium survival time expressed as percent of untreated controls (%T/C) at dose of 40 mg/kg (6/6*); type: functional, Mus musculus
# [26] = test system: P388; experiment: In vivo inhibitory activity against P388 murine leukemia cells and the ratio of medium survival time expressed as percent of untreated controls (%T/C) at dose of 10 mg/kg (6/6*); type: functional, Mus musculus
# [27] = test system: P388; experiment: In vivo inhibitory activity against P388 murine leukemia cells and the ratio of medium survival time expressed as percent of untreated controls (%T/C) at dose of 5 mg/kg (6/6*); type: functional, Mus musculus
compound,measurement,setting,value
N=C1c2ccccc2C(=O)c2c(NCCNCCO)ccc(O)c21,T/C,[1],120%
same,T/C,[2],160%
same,T/C,[3],150%
same,T/C,[4],130%
same,NADH oxidn,[5],19.3 µM/min
same,EC50,[6],1.43 µg/mL
O=C1c2ccccc2C(=O)c2c(NCCNCCO)ccc(O)c21,T/C,[7],117%
same,T/C,[8],127%
same,T/C,[9],100%
same,NADH oxidation,[5],28.9 µM/min
same,T/C,[10],109%
same,EC50,[6],0.27 µg/mL
NCCNc1ccc(O)c2c1C(=O)c1ccccc1C2=O,NADH oxidation,[5],25.7 µM/min
same,EC50,[6],0.24 µg/mL
COc1cccc2c1C(=N)c1c(O)ccc(NCCNCCO)c1C2=O,EC50,[6],2.8 µg/mL
CN(C)CCNc1ccc(O)c2c1C(=O)c1ccccc1C2=O,T/C,[11],100%
same,T/C,[12],109%
same,T/C,[13],117%
same,NADH oxidation,[5],25.7 µM/min
same,T/C,[14],91%
same,EC50,[6],0.33 µg/mL
O=C1c2ccccc2C(=O)c2c(NCCNCCO)ccc(NCCNCCO)c21 [AMETANTRONE],T/C,[15],300%
same,T/C,[16],200%
same,T/C,[17],190%
same,NADH oxidation,[5],28.9 µM/min
same,T/C,[18],210%
same,EC50,[6],0.21 µg/mL
CN(C)CCNc1ccc(O)c2c1C(=O)c1ccccc1C2=N,T/C,[19],100%
same,T/C,[20],125%
same,NADH oxidn,[5],17.7 µM/min
same,T/C,[21],92%
same,EC50,[6],2.21 µg/mL
N=C1c2ccccc2C(=O)c2c(NCCN)ccc(O)c21,T/C,[22],55%
same,T/C,[23],100%
same,T/C,[24],109%
same,T/C,[25],118%
same,NADH oxidn,[5],20.9 µM/min
same,T/C,[26],118%
same,T/C,[27],109%
same,EC50,[6],0.89 µg/mL
